Source: ChEMBL document CHEMBL1140074, “Aminoacyl-anthraquinone conjugates as telomerase inhibitors: synthesis, biophysical and biological evaluation” (J Med Chem, 2008)

How the values were obtained:
[1] = target: DNA polymerase I, thermostable (Thermus aquaticus, UniProt P19821); test: Inhibition of Taq polymerase
In short: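 PCR with 2.5 ng pBR322 template and primers Tup/Tdown (0.5 µM) amplifying plasmid bases 906-1064. Compounds tested from 20 nM to 40 µM. Run 25 cycles of 94 °C, 65 °C and 72 °C (30 s each). Products resolved on 2% agarose in TBE and stained with ethidium bromide.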

HeLa = test: Cytotoxicity against human HeLa cells expressing telomerase after 96 hrs by MTT assay; assay type: functional, cell-based
In short: (§1)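 Cells grown in DMEM with 10% heat-inactivated FCS, penicillin/streptomycin, 37 °C, 5% CO2. Plated at 10000 cells/well and left overnight, then exposed to eight serial dilutions in triplicate for 96 h. MTT added to 0.8 mg/mL final for 2 h, formazan dissolved in DMSO, absorbance read at 540 nm. IC50 from sigmoidal dose-response fits.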

[2] = target: Telomerase reverse transcriptase (Homo sapiens, UniProt O14746); test: Inhibition of telomerase in human JR8 cells by TRAP assay; assay type: cell-based
In short: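 Telomerase source was a CHAPS lysate of exponentially growing JR8 cells (500 ng protein per reaction). Elongation 30 min at 30 °C, then 30 PCR cycles. Products run on 10% PAGE with phosphorimager read-out, in triplicate. Drug levels kept below those inhibiting Taq.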

Homo sapiens [3] = species: Homo sapiens; test: Binding affinity to human telomeric DNA sequence assessed as stabilization of G-quadruplex at 10 uM by thermal denaturation
In short: (§2)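 Fluorescence melting in a LightCycler of 0.25 µM telomeric oligonucleotide HTS (5'-FAM, 3'-methyl red) in LiP buffer (10 mM LiOH, 50 mM KCl, pH 7.4 with H3PO4). Samples were denatured at 95 °C for 5 min, then cooled and reheated at 0.5 °C/min in 1 °C steps with 2 min equilibration per step. Excitation 488 nm, emission 520 nm. ΔTm was taken relative to ligand-free DNA.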

Homo sapiens [4] = species: Homo sapiens; test: Binding affinity to human telomeric DNA sequence assessed as stabilization of G-quadruplex at 1 uM by thermal denaturation; in short: as §2
[5] = Cytotoxicity against human 293T cells expressing telomerase after 96 hrs by MTT assay; assay type: cell-based; conditions: HEK-293T; in short: as §1

Sequence of DNA polymerase I, thermostable (P19821 whole entry): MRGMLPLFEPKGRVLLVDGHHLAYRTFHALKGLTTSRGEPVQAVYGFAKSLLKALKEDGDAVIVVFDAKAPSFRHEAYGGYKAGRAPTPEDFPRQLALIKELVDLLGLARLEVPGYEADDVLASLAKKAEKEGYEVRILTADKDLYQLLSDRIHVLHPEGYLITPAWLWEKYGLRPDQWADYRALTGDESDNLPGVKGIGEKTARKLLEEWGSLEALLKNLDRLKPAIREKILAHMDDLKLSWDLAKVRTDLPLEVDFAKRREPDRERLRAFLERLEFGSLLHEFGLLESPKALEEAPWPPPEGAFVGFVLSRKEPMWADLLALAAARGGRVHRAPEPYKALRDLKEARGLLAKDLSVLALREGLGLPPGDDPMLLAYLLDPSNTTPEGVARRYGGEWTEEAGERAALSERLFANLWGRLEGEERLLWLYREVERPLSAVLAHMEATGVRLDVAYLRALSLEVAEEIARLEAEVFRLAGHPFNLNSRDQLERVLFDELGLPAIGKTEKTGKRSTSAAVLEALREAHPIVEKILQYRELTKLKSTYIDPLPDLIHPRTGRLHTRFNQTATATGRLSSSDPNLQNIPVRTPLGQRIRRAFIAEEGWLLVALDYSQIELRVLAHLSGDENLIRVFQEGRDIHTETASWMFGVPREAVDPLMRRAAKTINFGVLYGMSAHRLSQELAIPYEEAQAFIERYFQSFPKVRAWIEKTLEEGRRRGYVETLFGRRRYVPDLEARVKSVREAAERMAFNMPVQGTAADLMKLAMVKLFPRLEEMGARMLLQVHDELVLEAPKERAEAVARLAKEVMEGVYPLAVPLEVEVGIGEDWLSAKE
Sequence of Telomerase reverse transcriptase (O14746 whole entry): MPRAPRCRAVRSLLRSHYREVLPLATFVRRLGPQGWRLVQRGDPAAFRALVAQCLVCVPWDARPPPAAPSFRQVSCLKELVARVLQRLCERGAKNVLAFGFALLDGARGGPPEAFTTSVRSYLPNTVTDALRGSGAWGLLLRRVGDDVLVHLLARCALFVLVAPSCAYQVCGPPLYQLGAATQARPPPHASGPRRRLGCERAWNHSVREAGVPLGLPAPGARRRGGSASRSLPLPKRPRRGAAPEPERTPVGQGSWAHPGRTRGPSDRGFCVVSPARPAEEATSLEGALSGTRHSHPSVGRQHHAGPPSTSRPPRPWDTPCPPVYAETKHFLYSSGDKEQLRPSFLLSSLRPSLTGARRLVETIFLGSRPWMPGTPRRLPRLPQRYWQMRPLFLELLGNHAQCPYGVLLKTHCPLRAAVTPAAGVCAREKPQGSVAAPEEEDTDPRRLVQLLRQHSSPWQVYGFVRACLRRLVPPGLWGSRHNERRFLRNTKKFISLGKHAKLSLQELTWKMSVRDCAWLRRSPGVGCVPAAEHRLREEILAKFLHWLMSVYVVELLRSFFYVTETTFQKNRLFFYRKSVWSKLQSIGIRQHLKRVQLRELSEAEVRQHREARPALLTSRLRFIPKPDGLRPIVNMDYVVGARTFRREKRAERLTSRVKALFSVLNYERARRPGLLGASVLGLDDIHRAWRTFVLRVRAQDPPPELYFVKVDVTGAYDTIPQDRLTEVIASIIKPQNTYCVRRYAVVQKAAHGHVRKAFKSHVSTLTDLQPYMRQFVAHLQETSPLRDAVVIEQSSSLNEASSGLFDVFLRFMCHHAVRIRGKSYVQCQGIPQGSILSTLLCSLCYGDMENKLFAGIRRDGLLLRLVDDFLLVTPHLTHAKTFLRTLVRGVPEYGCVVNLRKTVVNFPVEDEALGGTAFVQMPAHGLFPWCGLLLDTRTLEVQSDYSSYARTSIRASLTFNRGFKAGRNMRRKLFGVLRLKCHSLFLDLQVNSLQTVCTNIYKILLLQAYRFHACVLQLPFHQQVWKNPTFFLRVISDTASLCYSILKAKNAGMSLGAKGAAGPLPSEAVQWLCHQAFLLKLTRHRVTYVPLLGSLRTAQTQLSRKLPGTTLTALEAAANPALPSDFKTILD

Structure (SMILES) | EC50 [1] [µM] | IC50 (HeLa) [µM] | EC50 [2] [µM] | ΔTm (Homo sapiens [3]) [°C] | ΔTm (Homo sapiens [4]) [°C] | IC50 [5] [µM]
NCCCC[C@H](N)C(=O)NCCC(=O)Nc1ccc2c(c1)C(=O)c1cc(NC(=O)CCNC(=O)[C@@H](N)CCCCN)ccc1C2=O | 2.5 | > 100 | 1.5 | 17 | 3 | > 100
CC[C@H](C)[C@H](N)C(=O)NCCC(=O)Nc1ccc2c(c1)C(=O)c1ccc(NC(=O)CCNC(=O)[C@@H](N)[C@@H](C)CC)cc1C2=O | > 40 |  | > 40 | 5.7 | 0 | 
N=C(N)NCCC[C@H](N)C(=O)NCCNC(=O)c1ccc2c(c1)C(=O)c1ccc(C(=O)NCCNC(=O)[C@@H](N)CCCNC(=N)N)cc1C2=O | 10 | 85 | 1.5 | 16.4 | 5.2 | > 100
CC[C@H](C)[C@H](N)C(=O)NCCNC(=O)c1ccc2c(c1)C(=O)c1ccc(C(=O)NCCNC(=O)[C@@H](N)[C@@H](C)CC)cc1C2=O | > 40 |  | > 40 | 1.1 | 0.2 | 
CC(C)C[C@H](N)C(=O)NCCNC(=O)c1ccc2c(c1)C(=O)c1ccc(C(=O)NCCNC(=O)[C@@H](N)CC(C)C)cc1C2=O | > 40 |  | > 40 | 1.3 | 0.2 | 
CC[C@H](C)[C@H](N)C(=O)NCC(=O)Nc1ccc2c(c1)C(=O)c1ccc(NC(=O)CNC(=O)[C@@H](N)[C@@H](C)CC)cc1C2=O | > 40 | 18 | 25 | 4.3 | 0.8 | 42
CC[C@H](C)[C@H](N)C(=O)NCCC(=O)Nc1ccc2c(c1)C(=O)c1cc(NC(=O)CCNC(=O)[C@@H](N)[C@@H](C)CC)ccc1C2=O | > 40 |  | > 40 | 2.8 | 0.2 | 
NC(N)=NCCC[C@H](N)C(=O)NCCC(=O)Nc1ccc2c(c1)C(=O)c1cc(NC(=O)CCNC(=O)[C@@H](N)CCCN=C(N)N)ccc1C2=O | 4 |  | 4 |  |  | 
C[C@H](N)C(=O)NCC(=O)Nc1ccc2c(c1)C(=O)c1ccc(NC(=O)CNC(=O)[C@H](C)N)cc1C2=O | > 40 | 17 | 25 | 9.2 | 6.1 | 43
C[C@H](N)C(=O)NCCC(=O)Nc1ccc2c(c1)C(=O)c1cc(NC(=O)CCNC(=O)[C@H](C)N)ccc1C2=O | > 40 | 64 | 15 | 9 | 0.3 | > 100
CC(C)[C@H](N)C(=O)NCC(=O)Nc1ccc2c(c1)C(=O)c1ccc(NC(=O)CNC(=O)[C@@H](N)C(C)C)cc1C2=O | > 40 |  | > 40 | 6 | 0.5 | 
N=C(N)NCCC[C@H](N)C(=O)NCCC(=O)Nc1ccc2c(c1)C(=O)c1ccc(NC(=O)CCNC(=O)[C@@H](N)CCCNC(=N)N)cc1C2=O |  | 100 |  | 25 | 4.8 | > 100
NCC(=O)NCC(=O)Nc1ccc2c(c1)C(=O)c1ccc(NC(=O)CNC(=O)CN)cc1C2=O | > 40 | 39 | 5 | 8.6 | 0.4 | > 100
NC(N)=NCCC[C@H](N)C(=O)NCCNC(=O)c1ccc2c(c1)C(=O)c1cc(C(=O)NCCNC(=O)[C@@H](N)CCCN=C(N)N)ccc1C2=O | 10 |  | 1.2 |  |  | 
N[C@@H](Cc1ccccc1)C(=O)NCCC(=O)Nc1ccc2c(c1)C(=O)c1ccc(NC(=O)CCNC(=O)[C@@H](N)Cc3ccccc3)cc1C2=O | > 40 |  | > 40 | 4.3 | 0.5 | 
N=C(N)NCCC[C@H](N)C(=O)NCCC(=O)Nc1ccc2c(c1)C(=O)c1cc(NC(=O)CCNC(=O)[C@@H](N)CCCNC(=N)N)ccc1C2=O |  |  |  | 13.3 | 0.6 | 
NCC(=O)NCCNC(=O)c1ccc2c(c1)C(=O)c1cc(C(=O)NCCNC(=O)CN)ccc1C2=O | > 40 |  | > 40 | 3.3 | 0.4 | 
C[C@H](N)C(=O)NCCNC(=O)c1ccc2c(c1)C(=O)c1cc(C(=O)NCCNC(=O)[C@H](C)N)ccc1C2=O | > 40 |  | > 40 | 3.9 | 0.5 | 
O=C1c2c(O)ccc(O)c2C(=O)c2c(NCCNCCO)ccc(NCCNCCO)c21 [MITOXANTRONE] |  | < 0.1 |  |  |  | < 0.1
NCCCC[C@H](N)C(=O)NCCNC(=O)c1ccc2c(c1)C(=O)c1ccc(C(=O)NCCNC(=O)[C@@H](N)CCCCN)cc1C2=O | 10 | 100 | 0.8 | 15.9 | 7.9 | > 100

Structure (SMILES) | EC50 [1] [µM] | IC50 (HeLa) [µM] | EC50 [2] [µM] | ΔTm (Homo sapiens [3]) [°C] | ΔTm (Homo sapiens [4]) [°C] | IC50 [5] [µM]
NCC(=O)NCCNC(=O)c1ccc2c(c1)C(=O)c1ccc(C(=O)NCCNC(=O)CN)cc1C2=O | > 40 |  | > 40 | 2.9 | 0.3 | 
N=C(N)NCCC[C@H](N)C(=O)NCC(=O)Nc1ccc2c(c1)C(=O)c1ccc(NC(=O)CNC(=O)[C@@H](N)CCCNC(=N)N)cc1C2=O |  | 89 |  | 22.9 | 9.8 | 86
N[C@@H](Cc1ccccc1)C(=O)NCCC(=O)Nc1ccc2c(c1)C(=O)c1cc(NC(=O)CCNC(=O)[C@@H](N)Cc3ccccc3)ccc1C2=O | > 40 |  | > 40 | 7 | 0.3 | 
CC(C)C[C@H](N)C(=O)NCC(=O)Nc1ccc2c(c1)C(=O)c1ccc(NC(=O)CNC(=O)[C@@H](N)CC(C)C)cc1C2=O | > 40 |  | > 40 | 3.8 | 0.7 | 
CC(C)[C@H](N)C(=O)NCCC(=O)Nc1ccc2c(c1)C(=O)c1ccc(NC(=O)CCNC(=O)[C@@H](N)C(C)C)cc1C2=O | > 40 |  | > 40 | 6 | 0 | 
N[C@@H](Cc1ccccc1)C(=O)NCCNC(=O)c1ccc2c(c1)C(=O)c1ccc(C(=O)NCCNC(=O)[C@@H](N)Cc3ccccc3)cc1C2=O | > 40 |  | > 40 | 1.1 | 0.2 | 
NC(N)=NCCC[C@H](N)C(=O)NCCC(=O)Nc1ccc2c(c1)C(=O)c1ccc(NC(=O)CCNC(=O)[C@@H](N)CCCN=C(N)N)cc1C2=O | 10 |  | 0.8 |  |  | 
N[C@@H](CO)C(=O)NCCNC(=O)c1ccc2c(c1)C(=O)c1cc(C(=O)NCCNC(=O)[C@@H](N)CO)ccc1C2=O | > 40 |  | > 40 | 2.1 | 0.3 | 
C[C@H](N)C(=O)NCCC(=O)Nc1ccc2c(c1)C(=O)c1ccc(NC(=O)CCNC(=O)[C@H](C)N)cc1C2=O | > 40 |  | > 40 | 8.2 | 0.2 | 
C[C@@H](O)[C@H](N)C(=O)NCCNC(=O)c1ccc2c(c1)C(=O)c1cc(C(=O)NCCNC(=O)[C@@H](N)[C@@H](C)O)ccc1C2=O | > 40 |  | > 40 | 3.2 | 0.3 | 
N[C@@H](Cc1ccccc1)C(=O)NCC(=O)Nc1ccc2c(c1)C(=O)c1ccc(NC(=O)CNC(=O)[C@@H](N)Cc3ccccc3)cc1C2=O | > 40 |  | > 40 | 0.6 | 0.5 | 
CC[C@H](C)[C@H](N)C(=O)NCCNC(=O)c1ccc2c(c1)C(=O)c1cc(C(=O)NCCNC(=O)[C@@H](N)[C@@H](C)CC)ccc1C2=O | > 40 |  | > 40 | 3 | 0.4 | 
N[C@@H](Cc1ccccc1)C(=O)NCCNC(=O)c1ccc2c(c1)C(=O)c1cc(C(=O)NCCNC(=O)[C@@H](N)Cc3ccccc3)ccc1C2=O | > 40 |  | > 40 | 1 | 0.1 | 
CC(C)C[C@H](N)C(=O)NCCNC(=O)c1ccc2c(c1)C(=O)c1cc(C(=O)NCCNC(=O)[C@@H](N)CC(C)C)ccc1C2=O | > 40 |  | > 40 | 2.7 | 0.3 | 
C[C@H](N)C(=O)NCCNC(=O)c1ccc2c(c1)C(=O)c1ccc(C(=O)NCCNC(=O)[C@H](C)N)cc1C2=O | > 40 |  | > 40 | 4.4 | 0.4 | 
N[C@@H](CO)C(=O)NCCNC(=O)c1ccc2c(c1)C(=O)c1ccc(C(=O)NCCNC(=O)[C@@H](N)CO)cc1C2=O | > 40 |  | > 40 | 2.5 | 0.3 | 
N=C(N)NCCC[C@H](N)C(=O)NCCNC(=O)c1ccc2c(c1)C(=O)c1cc(C(=O)NCCNC(=O)[C@@H](N)CCCNC(=N)N)ccc1C2=O |  | 35 |  | 16.2 | 5.1 | 85
C[C@@H](O)[C@H](N)C(=O)NCCNC(=O)c1ccc2c(c1)C(=O)c1ccc(C(=O)NCCNC(=O)[C@@H](N)[C@@H](C)O)cc1C2=O | > 40 |  | > 40 | 1.9 | 0.4 | 
NC(N)=NCCC[C@H](N)C(=O)NCC(=O)Nc1ccc2c(c1)C(=O)c1ccc(NC(=O)CNC(=O)[C@@H](N)CCCN=C(N)N)cc1C2=O | 10 |  | 0.8 |  |  | 
